Measurements from ChEMBL document CHEMBL1130387, “Design of a potent combined pseudopeptide endothelin-A/endothelin-B receptor antagonist, Ac-DBhg16-Leu-Asp-Ile-[NMe]Ile-Trp21 (PD 156252): examination of its pharmacokinetic and spectral properties” (J Med Chem, 1997).
Numbered stars: 1 amine (or outer) side, 2 acyl side, 3 side chain; on linkers, the order of the positions; unused ones are H or OH. Square brackets hold non-standard residues; d marks the D form. Peptide text beside a SMILES is read from it. dGly(5-dibenzosuberyl) = N[C@@H](C(=O)O)C1c2ccccc2CCc2ccccc21; X2 = O=C([C@@H](N[*:1])C1c2ccccc2CCc2ccccc21)[*:2]; NMeDip = CN[C@H](C(=O)O)C(c1ccccc1)c1ccccc1; NMeW = CN[C@@H](Cc1c[nH]c2ccccc12)C(=O)O; Dip = N[C@H](C(=O)O)C(c1ccccc1)c1ccccc1; NMeI = CC[C@H](C)[C@H](NC)C(=O)O; NMeD = CN[C@@H](CC(=O)O)C(=O)O

Experiments:
[1] = Stability in rat intestinal perfusate; format: ADME
Outline: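 Stability measured by incubation in rat intestinal perfusate in vitro. Values are the mean of at least three determinations ± SEM from two perfusate preparations. Perfusate leucine aminopeptidase activity was 0.05–0.32 nkat/mL. Degradation was also checked with a potato tuber carboxypeptidase inhibitor added.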

Oryctolagus cuniculus [2] = organism: Oryctolagus cuniculus; assay: Ability to antagonize endothelin -1 (ET-1) stimulated vasoconstriction in vitro in rabbit femoral artery; format: functional; details: read-out: pA2 (converted)
[3] = target: T1, Endothelin receptor type B (Rattus norvegicus, UniProt P21451); assay: Inhibition of binding to Endothelin B receptor of rat cerebellar membranes.; format: cell membranes, Membrane
T1 sequence (P21451 whole entry): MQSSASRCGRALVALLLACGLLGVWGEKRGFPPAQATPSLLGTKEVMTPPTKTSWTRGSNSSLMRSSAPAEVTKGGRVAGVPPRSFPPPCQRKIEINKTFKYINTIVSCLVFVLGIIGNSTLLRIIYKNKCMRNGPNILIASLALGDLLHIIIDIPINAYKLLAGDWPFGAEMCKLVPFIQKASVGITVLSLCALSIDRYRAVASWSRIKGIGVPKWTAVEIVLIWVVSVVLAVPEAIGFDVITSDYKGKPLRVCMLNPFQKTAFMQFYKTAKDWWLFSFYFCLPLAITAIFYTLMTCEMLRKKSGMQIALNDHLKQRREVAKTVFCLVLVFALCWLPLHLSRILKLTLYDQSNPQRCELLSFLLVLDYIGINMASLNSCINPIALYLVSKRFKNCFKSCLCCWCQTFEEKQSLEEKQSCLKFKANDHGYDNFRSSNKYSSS
Outline: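 Competition binding assays: ETA on rabbit renal vascular smooth muscle cells, ETB on rat cerebellar membranes. Each IC50 comes from a single competition experiment with points measured in duplicate. Where more than one IC50 was determined, values are given as mean ± SEM.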

Caco-2 = assay: Permeability in Caco-2 Cell monolayers for the compound; format: functional, cell-based; details: Homo sapiens
Outline: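 Transport measured across Caco-2 monolayers (human colon adenocarcinoma line that differentiates to an enterocyte-like phenotype). Each value is the mean of three to five cell monolayers, with standard errors.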

Oryctolagus cuniculus [4] = organism: Oryctolagus cuniculus; assay: Ability to antagonize […] SRTX-6c stimulated vasoconstriction in vitro in rabbit pulmonary artery; format: functional; details: read-out: pA2 (converted)

SMILES | half-life [1] [h] | IC50 [3] [nM] | Permeability (10e4*cm min-1) (Caco-2) | further results
CC[C@H](C)[C@H](NC(=O)[C@H](CC(=O)O)NC(=O)[C@H](CC(C)C)NC(=O)[C@H](NC(C)=O)C1c2ccccc2CCc2ccccc21)C(=O)N(C)[C@H](C(=O)N[C@@H](Cc1c[nH]c2ccccc12)C(=O)O)[C@@H](C)CC | 8.97 |  |  | Kb (Oryctolagus cuniculus [2]): 50.1 nM
CC[C@H](C)[C@H](NC(=O)[C@H](CC(=O)O)NC(=O)[C@H](CC(C)C)N(C)C(=O)[C@H](NC(C)=O)C(c1ccccc1)c1ccccc1)C(=O)N[C@H](C(=O)N[C@@H](Cc1c[nH]c2ccccc12)C(=O)O)[C@@H](C)CC |  | 600 |  | 
CC[C@H](C)[C@H](NC(=O)[C@@H](NC(=O)[C@H](CC(=O)O)NC(=O)[C@H](CC(C)C)NC(=O)[C@H](NC(C)=O)C(c1ccccc1)c1ccccc1)[C@@H](C)CC)C(=O)CNC(=O)[C@@H](N)Cc1c[nH]c2ccccc12 |  | > 250 |  | 
CC[C@@H](C)[C@H](C(=O)N[C@@H](Cc1c[nH]c2ccccc12)C(=O)O)N(C)C(=O)[C@@H](NC(=O)[C@@H](CC(=O)O)NC(=O)[C@H](CC(C)C)NC(=O)[C@H](NC(C)=O)C1c2ccccc2CCc2ccccc21)[C@@H](C)CC |  |  | 6.3 | 
CC[C@H](C)[C@H](NC(=O)[C@H](CC(=O)O)NC(=O)[C@H](CC(C)C)NC(=O)[C@@H](NC(C)=O)C(c1ccccc1)c1ccccc1)C(=O)N[C@H](C(=O)N[C@@H](Cc1c[nH]c2ccccc12)C(=O)O)[C@@H](C)CC (Ac-[Dip]LDIIW-OH) | 0.302 |  | 2 | Kb (Oryctolagus cuniculus [4]): 501 nM; Kb (Oryctolagus cuniculus [2]): 251 nM
CC[C@H](C)[C@H](NC(=O)[C@H](CC(=O)O)NC(=O)[C@H](CC(C)C)NC(=O)[C@@H](NC(C)=O)C(c1ccccc1)c1ccccc1)C(=O)N[C@H](C(=O)N(C)[C@@H](Cc1c[nH]c2ccccc12)C(=O)O)[C@@H](C)CC (Ac-[Dip]LDII[NMeW]-OH) |  | 11000 |  | 
CC[C@H](C)[C@H](NC(=O)[C@H](CC(=O)O)NC(=O)[C@H](CC(C)C)NC(=O)[C@@H](NC(C)=O)C(c1ccccc1)c1ccccc1)C(=O)N(C)[C@H](C(=O)N[C@@H](Cc1c[nH]c2ccccc12)C(=O)O)[C@@H](C)CC (Ac-[Dip]LDI[NMeI]W-OH) | 14.6 | 80 | 2 | 
CC[C@H](C)[C@H](NC(=O)[C@H]([C@@H](C)CC)N(C)C(=O)[C@H](CC(=O)O)NC(=O)[C@H](CC(C)C)NC(=O)[C@@H](NC(C)=O)C(c1ccccc1)c1ccccc1)C(=O)N[C@@H](Cc1c[nH]c2ccccc12)C(=O)O (Ac-[Dip]LD[NMeI]IW-OH) |  | > 1000 |  | 
CC[C@H](C)[C@H](NC(=O)[C@@H](NC(=O)[C@H](CC(=O)O)N(C)C(=O)[C@H](CC(C)C)NC(=O)[C@@H](NC(C)=O)C(c1ccccc1)c1ccccc1)[C@@H](C)CC)C(=O)N[C@@H](Cc1c[nH]c2ccccc12)C(=O)O (Ac-[Dip]L[NMeD]IIW-OH) |  | 1500 |  | 
CC[C@H](C)[C@H](NC(=O)[C@H](CC(=O)O)NC(=O)[C@H](CC(C)C)NC(=O)[C@H](C(c1ccccc1)c1ccccc1)N(C)C(C)=O)C(=O)N[C@H](C(=O)N[C@@H](Cc1c[nH]c2ccccc12)C(=O)O)[C@@H](C)CC (Ac-[NMeDip]LDIIW-OH) |  | 8000 |  | 
CC[C@H](C)[C@H](NC(=O)[C@H](CC(=O)O)NC(=O)[C@H](CC(C)C)NC(=O)[C@@H](NC(C)=O)C1c2ccccc2CCc2ccccc21)C(=O)N[C@H](C(=O)N[C@@H](Cc1c[nH]c2ccccc12)C(=O)O)[C@@H](C)CC (Ac-[X2]LDIIW-OH) |  |  | 4.7 | 
CC[C@H](C)[C@H](NC(=O)[C@H](CC(=O)O)NC(=O)[C@H](CC(C)C)NC(=O)[C@H](NC(C)=O)C1c2ccccc2CCc2ccccc21)C(=O)N[C@H](C(=O)N[C@@H](Cc1c[nH]c2ccccc12)C(=O)O)[C@@H](C)CC (Ac-[dGly(5-dibenzosuberyl)]LDIIW-OH) | 0.177 |  |  | Kb (Oryctolagus cuniculus [4]): 100 nM; Kb (Oryctolagus cuniculus [2]): 158 nM
